In ChEMBL document CHEMBL6092177, “Applying molecular hybridization to design a new class of pyrazolo[3,4-d]pyrimidines as Src inhibitors active in hepatocellular carcinoma” (Eur J Med Chem, 2024):
In brackets after ≈: the same amount, converted by molar mass. Activity calls are given as the source filed them. No cut-off for these calls is given here.

Legend:
[1] = Thermodynamic solubility of compound by LC-MS/MS analysis; type: physicochemical; details: read-out: Therm_solubility
Procedure, shortened: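 Thermodynamic solubility: solubilized compound quantified in triplicate by LC-MS/MS on a C18 column with water/ACN gradient, both with 0.1% formic acid. Calibration from DMSO standards 0.1–100 µM; LoQ below 0.01 µM.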

[2] = Permeability of the compound in PBS buffer at pH 7.4 assessed as membrane retention rate by PAMPA method; type: ADME
Procedure, shortened: (§1)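 PAMPA: DMSO stock diluted 1:1 with 10 mM PBS pH 7.4 as donor, through filter coated with 1% phosphatidylcholine in dodecane. Acceptor DMSO/PBS 1:1; incubated at rt for 4 h with gentle shaking. Both compartments quantified by LC-UV-MS to give Papp and % membrane retention; three independent experiments in triplicate.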

[3] = Apparent permeability of compound in PBS buffer at pH 7.4 incubated for 4 hrs by LC-UV-MS analysis; type: ADME; details: not told; procedure, shortened: as §1
[4] = Stability in human plasma measured after 24 hrs by UV-LC/MS analysis; type: ADME, cell-free; details: read-out: Stability
[5] = tested on: HepG2; assay: Antiproliferative activity against human HepG2 cells assessed as cell growth inhibition measured at 72 hrs by MTT assay; details: HepG2, 72 h
[6] = Metabolic stability in human liver microsome measured after 1 hr in presence of NADPH by UV/LC-MS analysis; type: ADME; details: liver microsomes, read-out: Stability
Procedure, shortened: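 Compound incubated with HLM (0.2 mg/mL) and NADPH (in 48 mM MgCl2) in 10 mM PBS pH 7.4 at 37 °C for 60 min with shaking. Stopped with cold ACN, centrifuged, dried under N2 and quantified by UV/LC-MS for % unmetabolized.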

[7] = tested on: Huh-7; assay: Antiproliferative activity against human Huh-7 cells assessed as cell growth inhibition measured at 48 hrs by MTT assay; details: Huh-7, 48 h
[8] = tested on: Huh-7; assay: Antiproliferative activity against human Huh-7 cells assessed as cell growth inhibition measured at 24 hrs by MTT assay; details: Huh-7, 24 h
[9] = tested on: Huh-7; assay: Antiproliferative activity against human Huh-7 cells assessed as cell growth inhibition measured at 72 hrs by MTT assay; details: Huh-7, 72 h
[10] = Stability in human plasma assessed as half life measured up to 24 hrs by UV-LC/MS analysis; type: ADME, cell-free
[11] = Cytotoxicity against human HEK293 cells assessed as reduction in cell proliferation incubated for 48 hrs by MTT assay; type: toxicity, cell-based
[12] = Cytotoxicity against human HaCaT cells assessed as reduction in cell proliferation incubated for 24 hrs by MTT assay; type: toxicity, cell-based
[13] = tested on: HepG2; assay: Antiproliferative activity against human HepG2 cells assessed as cell growth inhibition measured at 24 hrs by MTT assay; details: HepG2, 24 h
[14] = Cytotoxicity against human HaCaT cells assessed as reduction in cell proliferation incubated for 72 hrs by MTT assay; type: toxicity, cell-based
[15] = tested on: HepG2; assay: Antiproliferative activity against human HepG2 cells assessed as cell growth inhibition measured at 48 hrs by MTT assay; details: HepG2, 48 h
[16] = Cytotoxicity against human HaCaT cells assessed as reduction in cell proliferation incubated for 48 hrs by MTT assay; type: toxicity, cell-based
[17] = Inhibition of Abl (unknown origin)
[18] = Cytotoxicity against human HEK293 cells assessed as reduction in cell proliferation incubated for 72 hrs by MTT assay; type: toxicity, cell-based
[19] = Cytotoxicity against human HEK293 cells assessed as reduction in cell proliferation incubated for 24 hrs by MTT assay; type: toxicity, cell-based
[20] = tested on: HepG2; assay: Antiproliferative activity against human HepG2 cells assessed as cell viability at 0.1 to 1 uM preincubated for 24 hrs followed by 48 hrs drug-free treatment by MTT assay; type: functional; details: dose 0.1-1 µM
Procedure, shortened: (§2)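 HepG2 exposed to 0.1–100 µM for 24 h (or 48 h), then washed with PBS and kept 48 h (or 24 h) in drug-free DMEM with 10% FBS. Viability by MTT. Means ± SD of three independent experiments in triplicate; ANOVA with Tukey test.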

[21] = tested on: HepG2; assay: Inhibition of cell colony formation in human HepG2 cells assessed as reduction in clonogenic survival at 0.5 uM incubated for 10 days by crystal violet staining based assay; type: functional; details: HepG2, 240 h, time 10 day
Procedure, shortened: (§3)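 HepG2 at 1000 cells/dish in DMEM with 10% FBS, exposed to 0.25, 0.5, 1 or 2 µM for 10 days. Colonies (>50 cells) fixed with methanol, stained with 0.5% crystal violet and counted. Three independent experiments in triplicate; unpaired t-test vs untreated.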

[22] = tested on: HepG2; assay: Inhibition of cell migration in human HepG2 cells assessed as wound closure at 0.25 uM measured at 72 hrs by T-sratch assay; details: HepG2, 72 h
[23] = tested on: HepG2; assay: Induction of cell cycle arrest in human HepG2 cells assessed as accumulation of cells at G2/M phase incubated for 72 hrs by FACScan flow cytometer analysis relative to control; type: functional
Procedure, shortened: (§4)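 HepG2 treated about 2 µM for 72 h. DNA content measured by FACScan flow cytometry, red fluorescence through a 563–607 nm bandpass (FL2), 10^4 cells/sample. Phase percentages are means ± SD of three independent experiments in triplicate vs control.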

[24] = tested on: HepG2; assay: Induction of cell cycle arrest in human HepG2 cells assessed as decrease in accumulation of G0/G1 phase incubated for 72 hrs by FACScan flow cytometer analysis relative to control; type: functional; set-up: scale not given: the % may be the effect or the level left; procedure, shortened: as §4
[25] = tested on: HepG2; assay: Antiproliferative activity against human HepG2 cells assessed as inhibition of cell growth at 0.1 to 1 uM incubated for 24 hrs by MTT assay; type: functional, cell-based; details: dose 0.1-1 µM; procedure, shortened: as §2
[26] = tested on: HepG2; assay: Induction of cell cycle arrest in human HepG2 cells assessed as accumulation of cells at S phase incubated for 72 hrs by FACScan flow cytometer analysis relative to control; type: functional; procedure, shortened: as §4
[27] = tested on: HepG2; assay: Inhibition of cell colony formation in human HepG2 cells assessed as reduction in clonogenic survival at 1 to 2 uM incubated for 10 days by crystal violet staining based assay; type: functional; details: dose 1-2 µM, time 10 day; procedure, shortened: as §3
[28] = tested on: HepG2; assay: Induction of cell cycle arrest in human HepG2 cells assessed as accumulation of hypodiploid cells at sub G0/G1 phase incubated for 72 hrs by FACScan flow cytometer analysis relative to control; type: functional; procedure, shortened: as §4
[29] = tested on: HepG2; assay: Antiproliferative activity against human HepG2 cells assessed as inhibition of cell growth at 10 to 100 uM preincubated for 24 hrs followed by 48 hrs drug-free treatment by MTT assay; type: functional, cell-based; details: dose 10-100 µM; procedure, shortened: as §2

solubility thermodynamic [1] [µg/mL] | membrane retention [2] [%] | Papp at 4 h [3] [×10⁻⁶ cm/s] | remaining at 24 h [4] [%] | IC50 [5] [µM] | remaining at 1 h [6] [%] | IC50 [7] [µM] | IC50 [8] [µM] | IC50 [9] [µM] | IC50 [13] [µM] | IC50 [15] [µM] | SMILES | also measured
< 0.01 | 16.49 | 1.61 | 98.3 | 7.9 | 99.8 | 33.5 | 67.6 | 14 |  |  | Cn1ncc2c(Nc3ncc(C(=O)Nc4ccccc4)s3)nc(SCCN3CCOCC3)nc21 | half-life [10]: > 24 h
 |  |  |  | 7.75 |  | 16.3 | 37.5 | 12.7 | 23.5 | 9.54 | Cc1nc(Nc2ncc(C(=O)Nc3c(C)cccc3Cl)s2)cc(N2CCN(CCO)CC2)n1 [DASATINIB ANHYDROUS] | CC50 at 48 h [11]: 0.89 µM; CC50 at 24 h [12]: 20.4 µM; CC50 at 72 h [14]: 0.22 µM; CC50 at 48 h [16]: 1.35 µM; IC50 [17]: 0.0006 µM; CC50 at 72 h [18]: 0.78 µM; CC50 at 24 h [19]: 5.4 µM
< 0.01 | 19 | < 0.1 | > 100 | 2.47 | > 100 | 28.8 | 54.7 | 10.3 | 59.6 | 13.9 | Cc1ccc(O)cc1NC(=O)c1cnc(Nc2nc(SCCN3CCOCC3)nc3c2cnn3C)s1 | Activity [20]: 15%; CC50 at 48 h [11]: 6.9 µM; inhibition at 0.5 µM [21]: 40%; CC50 at 24 h [12]: 92.8 µM; CC50 at 72 h [14]: 3.27 µM; wound closure % at 0.25 µM [22]: ~70%; CC50 at 48 h [16]: 22.8 µM; Activity [23]: 38.5%; Activity [24]: 10.4%; CC50 at 72 h [18]: 5.23 µM; Activity [25]: Active; Activity [26]: 25.2%; CC50 at 24 h [19]: 18.5 µM; Activity [27]: 24%; Activity [28]: 44.1%; Activity [29]: inactive
< 0.01 | 8.36 | 12 | 88.5 | 3.7 | 99 | 21.2 |  | 15.3 |  | 7.46 | O=C(Nc1ccccc1)c1cnc(Nc2ncnc3c2cnn3CC(Cl)c2ccccc2)s1 (stereo not given) | 
0.03 (≈ 0.0585 µM) | 3.1 | 0.1 |  | > 50 | 99.4 |  |  |  | > 50 | > 50 | Cn1ncc2c(Nc3ncc(C(=O)Nc4cccc(O)c4)s3)nc(SCCN3CCOCC3)nc21 | 
0.01 (≈ 0.0234 µM) | 7.28 | < 0.1 | 94.5 | 6.52 | > 100 | 48.8 |  | 26.1 |  |  | Cn1ncc2c(Nc3ncc(C(=O)Nc4cccc(O)c4)s3)nc(NCCO)nc21 | 
< 0.01 | 6.1 | 0.14 | > 100 | 3.19 | > 100 | 22 |  | 11.1 | 87.1 | 5.06 | O=C(Nc1cccc(O)c1)c1cnc(Nc2ncnc3c2cnn3CC(Cl)c2ccccc2)s1 (stereo not given) | 
< 0.01 | 0.51 | < 0.1 | 99.5 | 1.55 | > 100 | 13.7 | 26.5 | 7.21 | 12 | 7.31 | Cn1ncc2c(Nc3ncc(C(=O)Nc4cc(O)ccc4Br)s3)nc(SCCN3CCOCC3)nc21 | 
